The text below walks through data of ChEMBL document CHEMBL4673243, “Discovery of 9-Cyclopropylethynyl-2-((S)-1-[1,4]dioxan-2-ylmethoxy)-6,7-dihydropyrimido[6,1-a]isoquinolin-4-one (GLPG1205), a Unique GPR84 Negative Allosteric Modulator Undergoing Evaluation in a Phase II Clinical Trial” (J Med Chem, 2020).

For orientation: IC50 means the concentration that inhibits the measured activity by half. Usually Tmax stands for the time at which the peak concentration occurs. In general, AUC(0-inf) refers to the area under the concentration-time curve extrapolated to infinity. Low readings indicate low exposure, high ones high exposure. As usually defined, the Cmax is the highest concentration seen after dosing. By CLint scaled is commonly meant the rate of metabolic loss divided by the concentration. A lower CLint scaled goes with greater metabolic stability.

The target of data set [1] is 3',5'-cyclic-AMP phosphodiesterase 4A (Homo sapiens, UniProt P27815). Nature of the data set: Inhibition of recombinant human PDE4A overexpressed in HEK293 cells assessed as reduction in cAMP hydrolysis by HTRF based immunoassay. The data set is classed as cell-based. The following applies: hek293. An outline of the steps:
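Human PDE4A from lysate of HEK293 cells overexpressing the enzyme hydrolyses cAMP; remaining cAMP measured by HTRF competitive immunoassay (d2-labelled cAMP vs cryptate anti-cAMP antibody), signal inversely proportional to cAMP; IC50 determined.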
Background: Time-resolved FRET reads energy transfer from a long-lived donor to a nearby acceptor.

A short description of data set [2]: Inhibition of embelin-induced migration of human neutrophils preincubated for 30 mins followed by embelin addition and measured after 1 hr by ATPlite luminescence assay. As to conditions: Neutrophil; call rule not given here. In general terms: In ATP-based viability assays light output follows the ATP content of the culture.
Data set [3] can be described thus: in vivo. As to conditions: male, Sprague-Dawley, rat, po, 5 mg/kg.
Data set [4] in a line: in vivo. As to conditions: male, Sprague-Dawley, rat, po, 5 mg/kg. This is another data set of the same source.
A short description of data set [5]: in vivo. The following applies: male, Sprague-Dawley, rat, po, 5 mg/kg. The source holds these as a separate data set.
The nature of data set [6]: in vitro. As to conditions: mouse, liver microsomes.
A short description of data set [7]: in vitro. The following applies: human, liver microsomes.
Data set [8] is described as follows: in vitro. The following applies: rat, liver microsomes. (In general: Liver microsomes are vesicles of endoplasmic reticulum, rich in cytochrome P450 enzymes.)

Chain of 3',5'-cyclic-AMP phosphodiesterase 4A (P27815 whole entry): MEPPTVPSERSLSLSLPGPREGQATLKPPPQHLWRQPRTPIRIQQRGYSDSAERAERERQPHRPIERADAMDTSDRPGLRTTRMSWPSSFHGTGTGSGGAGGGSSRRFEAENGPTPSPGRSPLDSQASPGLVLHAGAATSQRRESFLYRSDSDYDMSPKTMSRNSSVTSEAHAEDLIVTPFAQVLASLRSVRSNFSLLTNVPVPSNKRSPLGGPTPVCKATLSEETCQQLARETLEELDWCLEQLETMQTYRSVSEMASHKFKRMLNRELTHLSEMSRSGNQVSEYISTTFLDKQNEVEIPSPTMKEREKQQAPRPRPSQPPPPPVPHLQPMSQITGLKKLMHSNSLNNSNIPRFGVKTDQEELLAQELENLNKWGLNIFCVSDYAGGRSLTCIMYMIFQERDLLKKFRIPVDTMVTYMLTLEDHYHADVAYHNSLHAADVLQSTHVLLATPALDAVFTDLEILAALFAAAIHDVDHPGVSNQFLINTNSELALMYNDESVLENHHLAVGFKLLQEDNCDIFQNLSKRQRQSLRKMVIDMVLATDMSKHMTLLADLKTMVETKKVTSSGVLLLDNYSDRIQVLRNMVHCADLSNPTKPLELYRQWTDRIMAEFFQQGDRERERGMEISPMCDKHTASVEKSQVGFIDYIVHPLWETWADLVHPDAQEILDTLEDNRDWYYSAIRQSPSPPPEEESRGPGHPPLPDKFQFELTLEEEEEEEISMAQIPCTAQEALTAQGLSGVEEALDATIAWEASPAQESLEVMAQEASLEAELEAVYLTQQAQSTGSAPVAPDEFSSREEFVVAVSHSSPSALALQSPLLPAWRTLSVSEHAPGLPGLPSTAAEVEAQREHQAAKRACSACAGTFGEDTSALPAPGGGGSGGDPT

`O=c1nc(OCC2COCCO2)cc2n1CCc1cc(C#CC3CC3)ccc1-2` (racemic): the IC50 result in data set [1] is “Not Active”; in data set [2] it was 17 nM. Moreover, the Tmax in the data set “in vivo [3]” is 1.7 h. In the data set “in vivo [4]”, this molecule had an AUC(0-inf) at 24 h of 10200 ng·h/mL. In “in vivo [5]”, this molecule yielded a maximum concentration (Cmax) at 1.7 h of 2420 ng/mL. The CLint scaled at 0.5 h, 1 µM is 162 mL/min/kg in “in vitro [6]”, 36.7 mL/min/kg in “in vitro [7]” and 23.3 mL/min/kg in the data set “in vitro [8]”.
